Measured values from PubChem BioAssay.
Activity calls are given as the source filed them.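 Rule for the calls, unless noted: active = current rise at least 3 SD above the untreated control mean in each of two repeat wells; inactive = the rest.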

Legend:
[1] = thallium flux activation in parental CHO cells, counter-screen for KCNQ1 potentiator project (AID 493006;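 active = duplicate-averaged activation above buffer control mean plus 5 SD of those controls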;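 for activation: fluorescence ratio of max minus min over baseline after K+ and Tl+ depolarization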); settings: parental CHO-K1 cells, FluxOR thallium flux, at 10 µM; hits give high values
Summary of the method: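 Assay system: parental CHO-K1 cells lacking KCNQ1, loaded with FluxOR thallium dye; timing: dye 90 min RT, compound 20 min RT; signal: kinetic thallium-flux fluorescence; repeats: duplicate wells per compound, percent values averaged; benchmarks: buffer and R-L3 controls; reagent: Potassium/thallium depolarization pulse; read-out: fluorescence change ratio scaled 0% buffer, 100% R-L3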

[2] = target: Potassium voltage-gated channel subfamily KQT member 1 (Homo sapiens) (UniProt P51787); assay: KCNQ1 potassium channel potentiators, confirmation, FluxOR thallium flux, CHO cells, duplicates (AID 493007;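 active = potentiation averaged over duplicate wells exceeding buffer-only control mean by more than 3 SD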;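 for outcome: cells depolarized by a potassium plus thallium sulfate stimulus after compound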); settings: KCNQ1 cell line, FluxOR thallium flux fluorescence, at 10 µM; hits give high values, % of reference activator effect, buffer zero
Summary of the method: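 material = CHO cells stably expressing the KCNQ1 potassium channel | repeats = duplicate wells per compound | measure = percent activation between buffer and R-L3 responses | signal = FluxOR thallium-flux fluorescence, kinetic read | schedule = FluxOR dye loading 90 min, compound exposure 20 min, room temperature | control set = buffer and R-L3 controls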

[3] = target: Potassium voltage-gated channel subfamily KQT member 2 (Rattus norvegicus) (UniProt O88943); assay: rat KCNQ2 channel potentiation, selectivity assay for KCNQ1 potentiator project, KCNQ2-CHO-K1 cells (AID 493009;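 active = mean duplicate potentiation above the buffer control mean plus 5 SD of buffer wells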;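 note: assay conditions were tuned for KCNQ1 rather than KCNQ2 modulators; signal is max minus min fluorescence divided by baseline after thallium stimulus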); settings: FluxOR thallium flux fluorescence, at 10 µM; hits give high values, scaled: buffer 0, activator control 100
[4] = target: Potassium voltage-gated channel subfamily KQT member 1 (Homo sapiens) (UniProt P51787); assay: KCNQ1 channel current potentiators, confirmation, orthogonal assay for KCNQ1 potentiator project, IonWorks patch clamp, KCNQ1-CHO cells (AID 493184); settings: automated patch clamp current, at 10 µM; hits give high values;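 for current potentiation: percent change of the same well's current before compound addition so 0% = no change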
Summary of the method: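 Assay system – CHO cells carrying KCNQ1 · Medium – pH 7.4 external bath · Probe or stimulus – depolarizing pulse to +40 mV from -90 mV · Compound dosing – one dose, 10 µM final · Measured by – automated perforated-patch electrophysiology · Measure – % potentiation of steady-state current relative to pre-compound · Repeats – two replicates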

Potassium voltage-gated channel subfamily KQT member 1 (Homo sapiens), sequence (P51787 whole entry, looked up): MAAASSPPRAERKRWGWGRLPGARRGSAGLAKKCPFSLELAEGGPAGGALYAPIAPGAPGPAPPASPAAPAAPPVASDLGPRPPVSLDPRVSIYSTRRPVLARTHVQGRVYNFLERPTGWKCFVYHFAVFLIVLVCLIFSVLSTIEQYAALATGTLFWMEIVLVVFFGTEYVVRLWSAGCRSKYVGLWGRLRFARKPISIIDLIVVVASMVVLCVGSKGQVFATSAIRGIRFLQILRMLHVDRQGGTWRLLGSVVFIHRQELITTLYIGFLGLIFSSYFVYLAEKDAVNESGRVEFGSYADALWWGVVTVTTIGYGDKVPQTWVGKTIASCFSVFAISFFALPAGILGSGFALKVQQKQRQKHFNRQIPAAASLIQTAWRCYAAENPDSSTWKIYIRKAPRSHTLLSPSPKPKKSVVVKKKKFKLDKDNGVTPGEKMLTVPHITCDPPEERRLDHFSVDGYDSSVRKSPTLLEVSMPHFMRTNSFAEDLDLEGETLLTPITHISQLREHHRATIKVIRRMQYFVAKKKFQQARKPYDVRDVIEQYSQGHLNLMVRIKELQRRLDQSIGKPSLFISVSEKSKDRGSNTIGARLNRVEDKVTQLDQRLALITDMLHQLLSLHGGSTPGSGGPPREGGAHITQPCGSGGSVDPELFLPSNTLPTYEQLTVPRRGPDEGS
Potassium voltage-gated channel subfamily KQT member 2 (Rattus norvegicus), sequence (O88943 whole entry, looked up): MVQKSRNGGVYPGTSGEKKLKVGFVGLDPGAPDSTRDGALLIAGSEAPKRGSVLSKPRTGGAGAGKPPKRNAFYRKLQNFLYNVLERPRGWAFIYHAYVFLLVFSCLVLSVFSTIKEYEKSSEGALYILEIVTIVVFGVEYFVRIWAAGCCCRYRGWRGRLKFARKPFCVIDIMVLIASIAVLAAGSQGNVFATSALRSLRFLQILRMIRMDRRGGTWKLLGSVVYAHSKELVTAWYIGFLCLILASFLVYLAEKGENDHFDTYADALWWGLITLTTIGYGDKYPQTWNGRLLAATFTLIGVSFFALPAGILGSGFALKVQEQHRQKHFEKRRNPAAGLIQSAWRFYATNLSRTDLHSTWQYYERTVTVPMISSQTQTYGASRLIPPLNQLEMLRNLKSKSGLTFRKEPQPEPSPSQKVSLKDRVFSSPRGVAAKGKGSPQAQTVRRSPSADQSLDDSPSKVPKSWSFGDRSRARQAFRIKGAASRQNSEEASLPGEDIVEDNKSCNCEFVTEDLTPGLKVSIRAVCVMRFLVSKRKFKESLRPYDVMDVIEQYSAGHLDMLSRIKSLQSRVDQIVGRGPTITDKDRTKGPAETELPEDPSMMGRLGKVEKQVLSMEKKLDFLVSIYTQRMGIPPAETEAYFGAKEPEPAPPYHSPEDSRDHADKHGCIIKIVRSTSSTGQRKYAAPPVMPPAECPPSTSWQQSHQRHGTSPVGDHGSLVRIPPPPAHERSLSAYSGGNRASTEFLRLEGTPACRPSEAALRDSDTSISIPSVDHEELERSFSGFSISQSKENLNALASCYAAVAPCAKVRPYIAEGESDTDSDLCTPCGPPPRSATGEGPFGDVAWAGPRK

CCC(=O)NC(=Nc1nc2ccccc2s1)NC(=O)CC
outcome [1]: inactive | outcome [2]: inactive | outcome [3]: inactive | outcome [4]: inactive

COc1cccc(OCC(=O)NNC(=O)C(=O)Nc2cccc(C)c2)c1
activation [1]: 188% (active) | potentiation [2]: 74.5% (active) | potentiation [3]: 224% (active) | outcome [4]: inactive

CSC(=S)N/N=C(\C)c1ccccc1
activation [1]: 246% (active) | potentiation [2]: 50.5% (active) | potentiation [3]: 283% (active) | outcome [4]: inactive

CCOC(=O)c1c(-c2ccc(C)o2)csc1NC(=S)NC(=O)N(C)C
activation [1]: 266% (active) | potentiation [2]: 171% (active) | potentiation [3]: 314% (active) | outcome [4]: inactive

COc1cc(C(=O)NC(=S)NC(C)C)cc(OC)c1OC
outcome [1]: inactive | outcome [2]: inactive | outcome [3]: inactive | outcome [4]: inactive

COc1ccc(-n2c(=S)[nH]c3c(oc4ccccc43)c2=O)cc1
outcome [1]: inactive | outcome [2]: inactive | outcome [3]: inactive | outcome [4]: inactive

Cc1ccc(NC(=O)CCS(=O)(=O)c2cccc3nonc23)c(Br)c1
outcome [1]: inactive | outcome [2]: inactive | outcome [3]: inactive | outcome [4]: inactive

O=C(CSc1nc2cc(Cl)ccc2s1)c1cc2ccccc2o1
outcome [1]: inactive | outcome [2]: inactive | outcome [3]: inactive | outcome [4]: inactive

CC1CCc2c(sc3[nH]c(=S)n(C)c(=O)c23)C1 (stereo not given)
activation [1]: 446% (active) | potentiation [2]: 254% (active) | potentiation [3]: 552% (active) | outcome [4]: inactive

CCN(CC)CCn1c(OC)cc(=O)[nH]c1=O
outcome [1]: inactive | outcome [2]: inactive | outcome [3]: inactive | outcome [4]: inactive

Cc1ccc(C)c(NC(=S)N(Cc2ccco2)C(C)c2cccs2)c1 (stereo not given)
outcome [1]: inactive | outcome [2]: inactive | outcome [3]: inactive | outcome [4]: inactive

O=C(NCc1ccco1)C1CC(c2ccc(Cl)cc2)=NO1 (stereo not given)
outcome [1]: inactive | outcome [2]: inactive | outcome [3]: inactive | outcome [4]: inactive

COCCNC(=O)C1CCN(S(=O)(=O)N2CCC3(CC2)OCCO3)CC1
outcome [1]: inactive | outcome [2]: inactive | outcome [3]: inactive | outcome [4]: inactive

Cc1[nH]c(=S)sc1Cc1ccc(F)cc1
activation [1]: 286% (active) | potentiation [2]: 101% (active) | potentiation [3]: 300% (active) | outcome [4]: inactive

Cc1cccc(C(=O)NNC(=O)C(=O)NC(C)(C)C)c1
activation [1]: 159% (active) | potentiation [2]: 30.5% (active) | potentiation [3]: 146% (active) | outcome [4]: inactive

CC1(C)CC(N2CCOCC2)=CC(=[N+]2CCOCC2)C1
outcome [1]: inactive | outcome [2]: inactive | outcome [3]: inactive | outcome [4]: inactive

O=c1c(-c2ccccc2)[n+]([O-])c2ccccc2n1O
outcome [1]: inactive | outcome [2]: inactive | outcome [3]: inactive | outcome [4]: inactive

CCOC(=O)c1sc(NC(=O)c2ccncc2)nc1C
activation [1]: 161% (active) | potentiation [2]: 54% (active) | potentiation [3]: 166% (active) | outcome [4]: inactive

O=c1c2cc(NC(=S)NCCCN3CCC(Cc4ccccc4)CC3)ccc2nc2n1CCCCC2
outcome [1]: inactive | outcome [2]: inactive | outcome [3]: inactive | outcome [4]: inactive

Cc1ccc(/C=C/C(=O)C2C(=O)c3ccccc3C2=O)cc1
activation [1]: 227% (active) | potentiation [2]: 58.5% (active) | potentiation [3]: 206% (active) | outcome [4]: inactive

Cc1nn(CCc2nn[nH]n2)c2nc(-c3ccc(C4CCCCC4)cc3)cc(C(F)(F)F)c12
activation [1]: 296% (active) | potentiation [2]: 58% (active) | potentiation [3]: 182% (active) | outcome [4]: inactive

CCCc1cc(-c2n[nH]c(=S)n2C(C)c2ccccc2)cs1 (stereo not given)
activation [1]: 139% (active) | potentiation [2]: 37% (active) | outcome [3]: inactive | outcome [4]: inactive

O=C1c2ccccc2NC(c2ccc(-c3cccc(Cl)c3)o2)N1O (stereo not given)
outcome [1]: inactive | outcome [2]: inactive | outcome [3]: inactive | outcome [4]: inactive

Cc1ccc(S(=O)(=O)n2cccc2CO)cc1
outcome [1]: inactive | outcome [2]: inactive | outcome [3]: inactive | outcome [4]: inactive

CCNC(=S)Nc1scc(-c2ccccc2)c1C(=O)OCC
activation [1]: 254% (active) | potentiation [2]: 44% (active) | potentiation [3]: 214% (active) | outcome [4]: inactive

CC(C)(C)c1ccc(Oc2ccc(N)cn2)cc1
activation [1]: 260% (active) | potentiation [2]: 81.5% (active) | potentiation [3]: 282% (active) | outcome [4]: inactive

O=C(NC(=S)Nc1ccccc1Cl)c1csnn1
activation [1]: 450% (active) | potentiation [2]: 174% (active) | potentiation [3]: 510% (active) | outcome [4]: inactive

CCOC(=O)c1sc(NC(=S)NC(=O)c2ccc(OC)cc2)nc1C
outcome [1]: inactive | outcome [2]: inactive | outcome [3]: inactive | outcome [4]: inactive

O=[N+]([O-])c1ccc(/C([O-])=C(/C(=S)NCc2ccco2)[n+]2ccccc2)cc1
outcome [1]: inactive | outcome [2]: inactive | outcome [3]: inactive | outcome [4]: inactive

OC(C#CCCN1CCCCC1)(c1ccccc1)c1ccccc1
outcome [1]: inactive | outcome [2]: inactive | outcome [3]: inactive | outcome [4]: inactive

CCOC(=O)c1sc(N2N=C(C)C(N=Nc3cccc(C)c3)C2=O)nc1C (stereo not given)
outcome [1]: inactive | potentiation [2]: 31% (active) | potentiation [3]: 148% (active) | outcome [4]: inactive

C/C(=N\NC(=O)c1cccc(F)c1)c1ccc(Br)s1
outcome [1]: inactive | outcome [2]: inactive | outcome [3]: inactive | outcome [4]: inactive

C=C(C)CNC(=S)Nc1nc2c(cc1C(=O)OCC)CCCC2
activation [1]: 143% (active) | outcome [2]: inactive | outcome [3]: inactive | outcome [4]: inactive

CC1Cc2ccccc2N1C(=S)NC(=O)c1cccc(Br)c1 (stereo not given)
activation [1]: 726% (active) | potentiation [2]: 224% (active) | potentiation [3]: 576% (active) | outcome [4]: inactive

CCCN(CCC)C(=S)NC(=O)c1ccc(-c2ccccc2)cc1
activation [1]: 436% (active) | potentiation [2]: 248% (active) | potentiation [3]: 556% (active) | outcome [4]: inactive

C=CCN(CC=C)C(=S)NC(=O)c1ccc(OC)cc1
activation [1]: 187% (active) | potentiation [2]: 43.5% (active) | potentiation [3]: 162% (active) | outcome [4]: inactive

Fc1ccc(NC(=S)N/N=C/c2ccc(F)c(F)c2)c(F)c1
outcome [1]: inactive | outcome [2]: inactive | outcome [3]: inactive | outcome [4]: inactive

CN(C)CCNc1ncnc2c1sc1nc(N3CCCC3)c3c(c12)CC(C)(C)OC3
outcome [1]: inactive | potentiation [2]: 32% (active) | outcome [3]: inactive | outcome [4]: inactive

CC1Cc2cc(/C=C3/SC(=S)NC3=O)ccc2O1 (stereo not given)
outcome [1]: inactive | outcome [2]: inactive | outcome [3]: inactive | current potentiation [4]: 24.4% (active)

O=C(COc1ccccc1F)Nc1c2c(nn1-c1ccccc1)CS(=O)(=O)C2
outcome [1]: inactive | outcome [2]: inactive | outcome [3]: inactive | outcome [4]: inactive

CC(=O)Oc1c(-c2ccc(Br)o2)oc2ccccc2c1=O
activation [1]: 480% (active) | potentiation [2]: 109% (active) | potentiation [3]: 482% (active) | outcome [4]: inactive

Cc1cccc(/C=C2/S/C(=N/N=C3\CC4CCC3(C)C4(C)C)NC2=O)c1 (stereo not given)
outcome [1]: inactive | potentiation [2]: 28% (active) | outcome [3]: inactive | outcome [4]: inactive

CCCCOC(=O)c1ccc(NC(=S)NC(=O)c2c(Cl)cnn2C)cc1
outcome [1]: inactive | potentiation [2]: 77.5% (active) | potentiation [3]: 160% (active) | outcome [4]: inactive

Cc1sc(N/N=C/c2ccco2)nc1-c1ccccc1
outcome [1]: inactive | outcome [2]: inactive | outcome [3]: inactive | outcome [4]: inactive

CN1CCN(S(=O)(=O)c2cccc(C(=O)Nc3cc(Cl)ccc3N3CCOCC3)c2)CC1
outcome [1]: inactive | outcome [2]: inactive | outcome [3]: inactive | outcome [4]: inactive

CCn1nc(C)c(NC(=O)c2cnn3c(C(F)F)cc(-c4ccccc4)nc23)c1C
outcome [1]: inactive | outcome [2]: inactive | outcome [3]: inactive | outcome [4]: inactive

CC(C)CN=Cc1c(O)c([N+](=O)[O-])cc2oc3c(c12)CCCC3
outcome [1]: inactive | outcome [2]: inactive | outcome [3]: inactive | outcome [4]: inactive

COc1cc(CN(C)CC2CCCN(CCc3cccc(C(F)(F)F)c3)C2)ccc1O (stereo not given)
outcome [1]: inactive | potentiation [2]: 43% (active) | outcome [3]: inactive | outcome [4]: inactive

Cc1cc(S(=O)(=O)N2CCOCC2)ccc1OCC(=O)NCc1ccccn1
outcome [1]: inactive | outcome [2]: inactive | outcome [3]: inactive | outcome [4]: inactive

CN1c2ccccc2C(O)=C(C(=S)Nc2ccc(Cl)cc2)S1(=O)=O
activation [1]: 139% (active) | outcome [2]: inactive | potentiation [3]: 146% (active) | outcome [4]: inactive

Cc1cnc(NC(=O)c2ccc(-c3nc4ccccc4s3)o2)s1
outcome [1]: inactive | outcome [2]: inactive | outcome [3]: inactive | outcome [4]: inactive

COc1cc(CN2CCN(c3cccc(Cl)c3)CC2)cc(OC)c1OC
outcome [1]: inactive | outcome [2]: inactive | outcome [3]: inactive | outcome [4]: inactive

Oc1c(Cl)cc(Cl)cc1/C=N/c1nccs1
activation [1]: 174% (active) | outcome [2]: inactive | outcome [3]: inactive | outcome [4]: inactive

Cc1cc2ccccn2c1C(=S)NC(=O)c1ccccc1
activation [1]: 290% (active) | potentiation [2]: 102% (active) | potentiation [3]: 370% (active) | outcome [4]: inactive

Cc1nc2ccccc2c(N)c1C(=O)/C=C/c1ccccc1
outcome [1]: inactive | outcome [2]: inactive | outcome [3]: inactive | outcome [4]: inactive

CCOC(=O)c1c(NC(=S)NC)sc2c1CC(C)(C)SC2
activation [1]: 498% (active) | potentiation [2]: 126% (active) | potentiation [3]: 444% (active) | outcome [4]: inactive

COc1cccc(C=NCC(C)N=Cc2cccc(OC)c2O)c1O (stereo not given)
outcome [1]: inactive | outcome [2]: inactive | outcome [3]: inactive | outcome [4]: inactive

O=C1CCC/C(=N\NC(=O)c2ccc(COc3cccc4cccnc34)cc2)C1
outcome [1]: inactive | outcome [2]: inactive | outcome [3]: inactive | outcome [4]: inactive

Cn1nc(SCC(=O)O)sc1=S
outcome [1]: inactive | outcome [2]: inactive | outcome [3]: inactive | outcome [4]: inactive

COc1cccc(Oc2cnc(N)nc2-c2ccc(OC)cc2O)c1
outcome [1]: inactive | outcome [2]: inactive | outcome [3]: inactive | outcome [4]: inactive
